Publication PMC5624507 (Advanced functional materials, 2017)
Bridge positions count the residues as written; N and C are the ends. Peptide text beside a SMILES is read from it.

Columns and labels:
CD13 (aminopeptidase N) = CD13 (aminopeptidase N) (Homo sapiens, UniProt P15144); assay: CD13 enzyme inhibition / steady-state enzyme kinetic analysis; type: biochemical; settings: for inhibition model (affected Km, but not Vmax of CD13): steady-state kinetics, double reciprocal plot; for effect of glycine N-methylation of the named peptide on CD13 inhibition: methylated vs non-methylated peptide
Procedure, shortened: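 Enzyme inhibition was run with methylated and non-methylated peptides. IC50 is the peptide concentration inhibiting 50% of activity, from independent experiments each in duplicate. For steady-state kinetics, initial velocity was measured across varied substrate and peptide amounts and plotted as V versus substrate and as double-reciprocal plots. Ki came from two independent experiments (mean ± SE).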

[1] = type: physicochemical; settings: 37 °C, 0.1 M ammonium bicarbonate, pH 8.5, 16 or 42 h
αvβ3 integrin = αvβ3 integrin (Homo sapiens, UniProt P05106+P06756); assay: Integrin binding assay; settings: after 16 h of incubation in 0.1 M ammonium bicarbonate pH 8.5, 37 °C; competitive ELISA
CD13 = CD13 (Homo sapiens, UniProt P15144); assay: MS analysis of peptides after incubation with CD13; type: biochemical; settings: 40 min incubation with CD13, peptide 30 µM
Procedure, shortened: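 Peptides were incubated with or without CD13 (the no-enzyme incubation served as control), then analysed by MS.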

[2] = tested on: CD13+ endothelial cells (HUVEC); assay: Binding of peptide-Qdot605 nanoparticles to cultured HUVEC; type: cell-based, human; settings: peptide coupled to Qdot605 fluorescent nanoparticles, 6 nM, 2 h
Procedure, shortened: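 The control was nanoparticles activated with sulfo-SMCC but lacking peptide. Cell-bound Qdots (red) were imaged by fluorescence microscopy at 400X, with DAPI nuclear counterstain.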

[3] = physiological solutions; cited from earlier work

Ki (CD13 (aminopeptidase N)) [µM] | inhibition model (affected Km, but not Vmax of CD13) (CD13 (aminopeptidase N)) | asparagine deamidation (change of molecular mass by MS) [1] | binding to αvβ3 integrin after incubation (αvβ3 integrin) | effect of glycine N-methylation of the named peptide on CD13 inhibition (CD13 (aminopeptidase N)) | change in molecular mass upon incubation with CD13 (peptide cleavage) (CD13) | Compound | binding to CD13+ endothelial cells (HUVEC) [2] | half-life (deamidation) [3] [h]
134 ± 28 | competitive inhibition |  |  |  |  | N=C(N)NCCC[C@@H]1NC(=O)CNC(=O)[C@H](CC(N)=O)NC(=O)[C@@H](N)CSSC[C@@H](C(=O)O)NC1=O [CNGRC, reference compound] (H-CNGRC-OH; disulfide 1-5; N-terminus and C-terminus assumed) |  | 
12.4 ± 5.4 | competitive inhibition | complete deamidation | could bind | did not impair CD13 binding | No change | N=C(N)NCCC[C@@H]1NC(=O)CNC(=O)[C@H](CC(N)=O)NC(=O)CNC(=O)[C@H](CS)NC(=O)CNC1=O [N1, c[CGNGRG]] (cyclo(CGNGRG)) | could bind | 
 |  |  |  |  |  | CNGRCG |  | 3 to 5
 |  |  | could bind | reduction of inhibitory potency |  | cyclo(CNGRGG) [N3] |  | 
